Test results from ChEMBL document CHEMBL4020802, “Fused bi-heteroaryl substituted hydantoin compounds as TACE inhibitors” (Bioorg Med Chem Lett, 2017).

How the values were obtained:
[1] = Permeability from apical side to basolateral side in human Caco2 cells; format: ADME, cell-based; conditions: Caco-2, read-out: permeability
[2] = biological target: Disintegrin and metalloproteinase domain-containing protein 17 (Homo sapiens, UniProt P78536); assay: Inhibition of catalytic domain TACE (unknown origin) by FRET assay
Chain of Disintegrin and metalloproteinase domain-containing protein 17 (P78536 whole entry, the tested form may be a part): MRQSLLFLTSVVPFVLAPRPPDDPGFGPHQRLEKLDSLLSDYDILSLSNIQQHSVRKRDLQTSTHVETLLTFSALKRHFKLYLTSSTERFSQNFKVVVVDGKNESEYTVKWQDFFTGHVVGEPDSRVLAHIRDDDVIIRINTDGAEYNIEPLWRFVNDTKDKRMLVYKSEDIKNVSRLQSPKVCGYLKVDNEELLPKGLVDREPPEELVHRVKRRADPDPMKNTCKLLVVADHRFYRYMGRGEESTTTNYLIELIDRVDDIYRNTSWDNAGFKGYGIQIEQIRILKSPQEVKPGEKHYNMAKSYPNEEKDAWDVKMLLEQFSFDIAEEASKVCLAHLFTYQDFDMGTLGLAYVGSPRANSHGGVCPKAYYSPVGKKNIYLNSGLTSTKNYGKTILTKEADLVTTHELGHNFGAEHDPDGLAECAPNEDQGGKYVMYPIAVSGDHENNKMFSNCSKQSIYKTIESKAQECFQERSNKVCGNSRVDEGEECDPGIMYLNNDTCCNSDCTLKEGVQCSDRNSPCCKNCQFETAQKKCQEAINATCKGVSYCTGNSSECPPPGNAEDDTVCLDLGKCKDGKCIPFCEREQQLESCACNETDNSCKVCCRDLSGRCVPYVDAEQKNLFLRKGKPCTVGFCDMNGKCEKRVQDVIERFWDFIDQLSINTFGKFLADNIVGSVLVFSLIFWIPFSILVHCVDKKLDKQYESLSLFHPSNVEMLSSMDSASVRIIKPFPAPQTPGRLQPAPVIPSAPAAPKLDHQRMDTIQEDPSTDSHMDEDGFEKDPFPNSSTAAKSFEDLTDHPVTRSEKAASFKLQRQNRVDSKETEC

[3] = AUC in rat; format: ADME; parameters: concentration or dose not given beside the values; conditions: in vivo
Blood = assay: Antiinflammatory activity in human whole blood assessed as inhibition of LPS-induced TNF-alpha release preincubated for 1 hr followed by LPS addition after 3.5 hrs by ELISA method; format: functional
[4] = Clearance in monkey at 1 mg/kg, iv; format: ADME, organism-based, Macaca mulatta; conditions: rhesus monkey, in vivo
[5] = Clearance in rat at 3 mg/kg, iv; format: ADME, organism-based; conditions: in vivo
[6] = AUC in rat at 10 mg/kg, po; format: ADME, organism-based; conditions: in vivo
Outline: (§1)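 Oral dosing of rats, dogs and monkeys, with compounds given as Na+ or HCl salts in a 0.4% HPMC formulation. Doses were 10 mg/kg in rat, 2 or 3 mg/kg in dog, and 3 or 10 mg/kg in monkey. Plasma exposure was reported as AUC in µM·h, and oral bioavailability as F%.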

[7] = AUC in dog at 3 mg/kg, po; format: ADME, organism-based, Canis lupus familiaris; conditions: in vivo; outline: as §1
[8] = AUC in monkey at 10 mg/kg, po; format: ADME, organism-based, Macaca mulatta; conditions: rhesus monkey, in vivo; outline: as §1
[9] = Oral bioavailability in dog at 3 mg/kg; format: ADME, organism-based, Canis lupus familiaris; conditions: in vivo; outline: as §1
[10] = Clearance in dog at 0.5 mg/kg, iv; format: ADME, organism-based, Canis lupus familiaris; conditions: in vivo
[11] = Oral bioavailability in rat at 10 mg/kg; format: ADME, organism-based; conditions: in vivo; outline: as §1
[12] = Oral bioavailability in monkey at 10 mg/kg; format: ADME, organism-based, Macaca mulatta; conditions: rhesus monkey, in vivo; outline: as §1
[13] = AUC in dog at 2 mg/kg, po; format: ADME, organism-based, Canis lupus familiaris; conditions: in vivo; outline: as §1
[14] = AUC in monkey at 3 mg/kg, po; format: ADME, organism-based, Macaca mulatta; conditions: rhesus monkey, in vivo; outline: as §1
[15] = biological target: Matrix metalloproteinase-9 (Homo sapiens, UniProt P14780); assay: Inhibition of MMP9 (unknown origin)
Chain of Matrix metalloproteinase-9 (P14780 whole entry): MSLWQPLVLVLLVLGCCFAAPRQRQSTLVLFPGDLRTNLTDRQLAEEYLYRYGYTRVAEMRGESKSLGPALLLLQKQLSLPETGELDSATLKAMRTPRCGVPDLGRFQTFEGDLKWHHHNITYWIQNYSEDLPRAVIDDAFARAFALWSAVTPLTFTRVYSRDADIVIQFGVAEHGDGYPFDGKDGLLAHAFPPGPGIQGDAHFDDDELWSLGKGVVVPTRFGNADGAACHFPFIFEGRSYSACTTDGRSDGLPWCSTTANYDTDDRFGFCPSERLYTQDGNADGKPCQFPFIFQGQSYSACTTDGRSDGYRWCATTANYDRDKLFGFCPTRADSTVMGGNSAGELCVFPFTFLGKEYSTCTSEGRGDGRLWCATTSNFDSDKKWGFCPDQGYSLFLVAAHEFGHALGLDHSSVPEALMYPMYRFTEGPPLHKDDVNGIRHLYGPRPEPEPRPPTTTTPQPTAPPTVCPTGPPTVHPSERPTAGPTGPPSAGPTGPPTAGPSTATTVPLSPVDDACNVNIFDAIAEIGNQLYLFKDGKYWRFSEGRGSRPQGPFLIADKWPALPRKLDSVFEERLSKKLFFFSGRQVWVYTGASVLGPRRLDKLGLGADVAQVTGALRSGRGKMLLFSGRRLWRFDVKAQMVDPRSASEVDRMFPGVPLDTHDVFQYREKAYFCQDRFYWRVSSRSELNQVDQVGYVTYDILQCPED

Stromelysin-1 = Stromelysin-1 (Homo sapiens, UniProt P08254); assay: Inhibition of MMP3 (unknown origin)
Chain of Stromelysin-1 (P08254 whole entry, the tested form may be a part): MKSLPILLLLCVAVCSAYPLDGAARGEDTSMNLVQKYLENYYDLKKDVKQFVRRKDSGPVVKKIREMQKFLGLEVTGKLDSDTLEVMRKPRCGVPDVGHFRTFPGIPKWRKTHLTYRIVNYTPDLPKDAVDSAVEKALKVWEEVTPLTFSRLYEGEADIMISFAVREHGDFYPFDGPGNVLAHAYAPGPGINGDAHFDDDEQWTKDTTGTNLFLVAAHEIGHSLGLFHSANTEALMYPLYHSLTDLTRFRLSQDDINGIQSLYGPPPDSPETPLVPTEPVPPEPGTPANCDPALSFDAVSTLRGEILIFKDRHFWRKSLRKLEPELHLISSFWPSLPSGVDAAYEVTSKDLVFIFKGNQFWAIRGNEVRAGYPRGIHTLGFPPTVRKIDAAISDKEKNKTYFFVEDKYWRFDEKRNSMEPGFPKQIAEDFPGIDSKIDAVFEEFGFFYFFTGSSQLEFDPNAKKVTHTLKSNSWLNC

[16] = biological target: T1, Disintegrin and metalloproteinase domain-containing protein 10 (Homo sapiens, UniProt O14672); assay: Inhibition of ADAM10 (unknown origin)
T1 sequence (O14672 whole entry): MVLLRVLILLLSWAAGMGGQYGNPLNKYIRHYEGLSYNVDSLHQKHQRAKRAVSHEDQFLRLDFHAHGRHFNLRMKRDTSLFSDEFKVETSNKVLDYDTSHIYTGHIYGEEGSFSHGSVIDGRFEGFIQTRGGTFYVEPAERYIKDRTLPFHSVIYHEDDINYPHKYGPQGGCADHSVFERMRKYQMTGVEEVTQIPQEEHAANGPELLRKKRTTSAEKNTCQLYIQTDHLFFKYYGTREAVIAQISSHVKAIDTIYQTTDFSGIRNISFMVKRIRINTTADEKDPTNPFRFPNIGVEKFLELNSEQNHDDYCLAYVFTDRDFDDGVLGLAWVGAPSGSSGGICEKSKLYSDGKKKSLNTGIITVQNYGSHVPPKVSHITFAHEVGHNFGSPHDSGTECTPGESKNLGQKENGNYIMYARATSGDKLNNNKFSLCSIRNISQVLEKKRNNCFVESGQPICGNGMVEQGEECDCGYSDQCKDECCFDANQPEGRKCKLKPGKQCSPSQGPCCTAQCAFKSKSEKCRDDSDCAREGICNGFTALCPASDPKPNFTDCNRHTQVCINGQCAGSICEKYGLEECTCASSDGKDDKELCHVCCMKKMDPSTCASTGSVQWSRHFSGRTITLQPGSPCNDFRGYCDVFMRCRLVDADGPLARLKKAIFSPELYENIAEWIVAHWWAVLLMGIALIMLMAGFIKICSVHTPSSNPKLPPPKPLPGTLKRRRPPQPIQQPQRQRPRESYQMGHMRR

Interstitial collagenase = biological target: T2, Interstitial collagenase (Homo sapiens, UniProt P03956); assay: Inhibition of MMP1 (unknown origin)
T2 sequence (P03956 whole entry): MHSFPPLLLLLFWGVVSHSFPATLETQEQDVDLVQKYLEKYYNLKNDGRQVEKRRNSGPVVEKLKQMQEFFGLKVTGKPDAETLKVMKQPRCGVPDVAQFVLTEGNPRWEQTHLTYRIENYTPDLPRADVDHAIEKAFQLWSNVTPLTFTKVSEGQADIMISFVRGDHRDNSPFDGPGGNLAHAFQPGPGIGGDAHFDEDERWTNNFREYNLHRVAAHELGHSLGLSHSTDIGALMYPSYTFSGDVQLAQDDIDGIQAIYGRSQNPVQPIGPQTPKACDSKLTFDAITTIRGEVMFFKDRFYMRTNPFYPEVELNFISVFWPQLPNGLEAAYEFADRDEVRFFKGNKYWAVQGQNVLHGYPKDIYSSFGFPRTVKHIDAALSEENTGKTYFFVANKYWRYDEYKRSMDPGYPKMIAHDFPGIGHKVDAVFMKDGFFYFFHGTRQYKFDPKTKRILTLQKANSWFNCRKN

Collagenase 3 = Collagenase 3 (Homo sapiens, UniProt P45452); assay: Inhibition of MMP13 (unknown origin)
[17] = Oral bioavailability in monkey at 3 mg/kg; format: ADME, organism-based, Macaca mulatta; conditions: rhesus monkey, in vivo; outline: as §1
[18] = biological target: 72 kDa type IV collagenase (Homo sapiens, UniProt P08253); assay: Inhibition of MMP2 (unknown origin)
Chain of 72 kDa type IV collagenase (P08253 whole entry): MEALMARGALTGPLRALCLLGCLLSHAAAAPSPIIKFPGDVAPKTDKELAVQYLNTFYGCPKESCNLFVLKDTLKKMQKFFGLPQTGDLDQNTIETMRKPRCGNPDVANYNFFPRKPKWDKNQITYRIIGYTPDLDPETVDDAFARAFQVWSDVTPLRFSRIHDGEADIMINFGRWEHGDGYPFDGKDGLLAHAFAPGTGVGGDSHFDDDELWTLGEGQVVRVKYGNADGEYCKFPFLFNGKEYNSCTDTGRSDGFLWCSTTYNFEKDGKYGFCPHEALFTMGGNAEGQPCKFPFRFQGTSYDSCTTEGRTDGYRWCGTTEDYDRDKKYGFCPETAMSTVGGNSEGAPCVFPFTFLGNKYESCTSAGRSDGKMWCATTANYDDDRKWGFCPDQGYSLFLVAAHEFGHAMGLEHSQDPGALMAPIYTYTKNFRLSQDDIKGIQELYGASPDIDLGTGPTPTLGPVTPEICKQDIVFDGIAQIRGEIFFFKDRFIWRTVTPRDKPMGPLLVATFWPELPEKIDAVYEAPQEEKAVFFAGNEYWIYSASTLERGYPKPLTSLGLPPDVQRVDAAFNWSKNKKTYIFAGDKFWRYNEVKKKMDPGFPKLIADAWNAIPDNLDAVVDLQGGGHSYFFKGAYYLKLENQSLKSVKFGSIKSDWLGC

Matrilysin = biological target: T3, Matrilysin (Homo sapiens, UniProt P09237); assay: Inhibition of MMP7 (unknown origin)
T3 sequence (P09237 whole entry): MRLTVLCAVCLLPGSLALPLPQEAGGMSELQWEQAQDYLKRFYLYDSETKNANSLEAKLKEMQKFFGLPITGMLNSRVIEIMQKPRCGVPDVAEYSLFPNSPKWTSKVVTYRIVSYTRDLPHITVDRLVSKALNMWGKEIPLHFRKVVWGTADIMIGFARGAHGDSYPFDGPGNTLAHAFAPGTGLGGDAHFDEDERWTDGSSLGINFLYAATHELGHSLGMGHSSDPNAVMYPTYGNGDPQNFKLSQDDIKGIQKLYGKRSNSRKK

[19] = biological target: Matrix metalloproteinase-14 (Homo sapiens, UniProt P50281); assay: Inhibition of MMP14 (unknown origin)

SMILES | Ki [2] [nM] | AUC [3] [µM·h] | IC50 (Blood) [nM] | also measured
COc1ccc2c(c1)C(=O)N(C[C@@]1(C#Cc3cccnc3)NC(=O)NC1=O)C2 |  |  |  | Papp A→B [1]: 1.6 ×10⁻⁶ cm/s
COc1ccc2c(c1)C(=O)N(C[C@@]1(c3cc4nc(N(c5cn[nH]c5)C5CCN(C)CC5)ccc4o3)NC(=O)NC1=O)C2 | 1 | 0.06 |  | Papp A→B [1]: 0.1 ×10⁻⁶ cm/s
COc1ccc2c(c1)C(=O)N(C[C@@]1(c3cc4cnc(C)cc4o3)NC(=O)NC1=O)C2 | 0.4 | 19.1 | 350 | Papp A→B [1]: 2.05 ×10⁻⁶ cm/s
COc1ccc2c(c1)C(=O)N(C[C@@]1(c3cc4ncccc4o3)NC(=O)NC1=O)C2 | 0.5 | 27 | 290 | clearance [4]: 11 mL/min/kg; clearance [5]: 15 mL/min/kg; AUC [6]: 10 µM·h; Papp A→B [1]: 1.2 ×10⁻⁶ cm/s; AUC [7]: 41 µM·h; AUC [8]: 22 µM·h; bioavailability [9]: 82%; clearance [10]: 3 mL/min/kg; bioavailability [11]: 35%; bioavailability [12]: 46%
COc1ccc2c(c1)C(=O)N(C[C@@]1(c3cc4cncc(N)c4o3)NC(=O)NC1=O)C2 | 0.4 | 0.1 | 310 | 
COc1ccc2c(c1)C(=O)N(C[C@@]1(c3cc4cccnc4o3)NC(=O)NC1=O)C2 | 0.7 | 34 | 590 | 
COc1ccc2c(c1)C(=O)N(C[C@@]1(c3cc4cnc(C(F)(F)F)cc4o3)NC(=O)NC1=O)C2 | 0.5 | 19.3 | 1620 | 
COc1ccc2c(c1F)C(=O)N(C[C@@]1(c3cc4nc(N5CCC(N(C)C)CC5)ccc4o3)NC(=O)NC1=O)C2 |  | 0.04 | 76 | 
COc1ccc2c(c1)C(=O)N(C[C@@]1(c3cn4ccccc4n3)NC(=O)NC1=O)C2 | 1.4 |  | 1480 | 
COc1ccc2c(c1F)C(=O)N(C[C@@]1(c3cc4cnc(C)cc4o3)NC(=O)NC1=O)C2 | 0.4 | 26.3 | 210 | AUC [13]: 13.5 µM·h; AUC [6]: 13.4 µM·h; bioavailability [11]: 11%; AUC [14]: 1.5 µM·h
COc1ccc2c(c1)C(=O)N(C[C@@]1(c3cc4ncccc4[nH]3)NC(=O)NC1=O)C2 | 3.6 |  | 2970 | 
COc1ccc2c(c1)C(=O)N(C[C@@]1(c3cc4c(C)nc(C)cc4o3)NC(=O)NC1=O)C2 | 0.5 | 4.2 | 680 | 
COc1ccc2c(c1)C(=O)N(C[C@@]1(c3cc4nc(-n5cccn5)ccc4o3)NC(=O)NC1=O)C2 | 0.4 | 21 | 1370 | 
COc1ccc2c(c1)C(=O)N(C[C@@]1(c3cc4c(C#N)nccc4o3)NC(=O)NC1=O)C2 | 0.7 | 0.5 | 1240 | 
COc1ccc2c(c1)C(=O)N(C[C@@]1(c3cc4cncnc4o3)NC(=O)NC1=O)C2 | 1.6 | 2.2 | 770 | 
CNC(=O)c1cnc2cc([C@]3(CN4Cc5ccc(OC)cc5C4=O)NC(=O)NC3=O)oc2c1 | 0.9 |  |  | 
COc1ccc2c(c1)C(=O)N(C[C@@]1(c3cc4c(-c5cn[nH]c5)nccc4o3)NC(=O)NC1=O)C2 | 0.2 |  | 150 | 

SMILES | Ki [2] [nM] | AUC [3] [µM·h] | IC50 (Blood) [nM] | also measured
COc1ccc2c(c1)C(=O)N(C[C@@]1(c3cc4nc(N)ccc4o3)NC(=O)NC1=O)C2 | 0.5 | 0.4 | 187 | 
COc1ccc2c(c1)C(=O)N(C[C@@]1(c3cc4cnc(N5CCNC5=O)cc4o3)NC(=O)NC1=O)C2 | 1.8 | 1.2 | 210 | 
COc1ccc2c(c1)C(=O)N(C[C@@]1(c3cc4nc(N(c5cn[nH]c5)C5CCNCC5)ccc4o3)NC(=O)NC1=O)C2 | 0.4 |  | 93 | Papp A→B [1]: 0.22 ×10⁻⁶ cm/s
COc1ccc2c(c1)C(=O)N(C[C@@]1(c3cc4cncc(C)c4o3)NC(=O)NC1=O)C2 | 0.5 | 8.7 | 760 | 
COc1ccc2c(c1)C(=O)N(C[C@@]1(c3cc4ccccc4o3)NC(=O)NC1=O)C2 | 0.3 | 0.2 | 2310 | 
COc1ccc2c(c1F)C(=O)N(C[C@@]1(c3cc4nc(N5CC(=O)NC5=O)c(F)cc4o3)NC(=O)NC1=O)C2 | 0.4 | 3.2 |  | 
COc1ccc2c(c1)C(=O)N(C[C@@]1(c3cn4ccsc4n3)NC(=O)NC1=O)C2 | 1.3 | 2.2 | 540 | 
COc1ccc2c(c1)C(=O)N(C[C@@]1(c3cc4cnccc4o3)NC(=O)NC1=O)C2 | 0.7 | 13 | 270 | IC50 [15]: 1760 nM; IC50 (Stromelysin-1): 5500 nM; clearance [4]: 7 mL/min/kg; Ki [16]: 144 nM; IC50 (Interstitial collagenase): 4710 nM; clearance [5]: 23 mL/min/kg; IC50 (Collagenase 3): 684 nM; AUC [6]: 11 µM·h; Papp A→B [1]: 1.5 ×10⁻⁶ cm/s; AUC [7]: 52 µM·h; bioavailability [9]: 98%; clearance [10]: 3 mL/min/kg; bioavailability [17]: 19%; IC50 [18]: 533 nM; bioavailability [11]: 58%; IC50 (Matrilysin): > 40000 nM; AUC [14]: 10 µM·h; IC50 [19]: 239 nM
COc1ccc2c(c1)C(=O)N(C[C@@]1(c3cc4cncc(F)c4o3)NC(=O)NC1=O)C2 | 2 | 2.7 | 1090 | 
COc1ccc2c(c1)C(=O)N(C[C@@]1(c3cn4cccnc4n3)NC(=O)NC1=O)C2 | 1.9 | 3.2 | 710 | 
COc1ccc2c(c1)C(=O)N(C[C@@]1(c3cc4c(O)nccc4o3)NC(=O)NC1=O)C2 | 0.2 |  | 250 | 
COc1ccc2c(c1F)C(=O)N(C[C@@]1(c3cc4nc(N5CCNC(=O)C5)ccc4o3)NC(=O)NC1=O)C2 | 0.6 | 0.1 |  | 
COc1ccc2c(c1F)C(=O)N(C[C@@]1(c3cc4nc(C)c(-c5ccc(N)nc5)cc4o3)NC(=O)NC1=O)C2 |  |  | 308 | 
COc1ccc2c(c1)C(=O)N(C[C@@]1(c3cc4c(N5CCNCC5)nccc4o3)NC(=O)NC1=O)C2 | 2.5 |  | 230 | 
COc1ccc2c(c1)C(=O)N(C[C@@]1(c3cc4nc(-c5cn[nH]c5)ccc4o3)NC(=O)NC1=O)C2 | 0.5 | 0.1 | 99 | 
COc1ccc2c(c1)C(=O)N(C[C@@]1(c3cc4c(C(F)(F)F)nccc4o3)NC(=O)NC1=O)C2 | 0.4 |  | 1070 | 
